Laboratory results published in paper PMC7479925 (Journal of medicinal chemistry, 2012).
Where two headings read alike, the source gives them in different places.

Key:
[1] = target: T1, Tdp1 (Homo sapiens, UniProt Q9NUW8); assay: Tdp1 gel-based assay with recombinant human Tdp1 and N14Y DNA substrate; type: biochemical; details: for Tdp1 inhibition (in words): highest tested concentration 333 μM
[2] = target: T1, Tdp1; assay: SPR binding to immobilized Tdp1; details: dilution series 0.39-50 μM
Summary of the method: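 Tdp1 (1 μM) was pre-bound for 20 min with 2 μM 3′-phosphate 14-mer oligo in 10 mM Na acetate pH 4.5 to shield active-site amines, then amine-coupled to a CM5 chip (~6000 RU), with a Tdp1-free reference surface. Test compound was injected at 30 μL/min, 25 °C, in 50 mM Tris/HCl pH 7.5, 80 mM KCl, 5% DMSO. Referencing used buffer cycles and a DMSO calibration; NaCl/DMSO regeneration.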

[3] = test system: N14Y oligomer (biotin-[…]-Tyr); assay: SPR binding to immobilized tyrosyl-labeled oligonucleotide; details: dilution series 0.39-50 μM

T1 sequence (Q9NUW8 whole entry): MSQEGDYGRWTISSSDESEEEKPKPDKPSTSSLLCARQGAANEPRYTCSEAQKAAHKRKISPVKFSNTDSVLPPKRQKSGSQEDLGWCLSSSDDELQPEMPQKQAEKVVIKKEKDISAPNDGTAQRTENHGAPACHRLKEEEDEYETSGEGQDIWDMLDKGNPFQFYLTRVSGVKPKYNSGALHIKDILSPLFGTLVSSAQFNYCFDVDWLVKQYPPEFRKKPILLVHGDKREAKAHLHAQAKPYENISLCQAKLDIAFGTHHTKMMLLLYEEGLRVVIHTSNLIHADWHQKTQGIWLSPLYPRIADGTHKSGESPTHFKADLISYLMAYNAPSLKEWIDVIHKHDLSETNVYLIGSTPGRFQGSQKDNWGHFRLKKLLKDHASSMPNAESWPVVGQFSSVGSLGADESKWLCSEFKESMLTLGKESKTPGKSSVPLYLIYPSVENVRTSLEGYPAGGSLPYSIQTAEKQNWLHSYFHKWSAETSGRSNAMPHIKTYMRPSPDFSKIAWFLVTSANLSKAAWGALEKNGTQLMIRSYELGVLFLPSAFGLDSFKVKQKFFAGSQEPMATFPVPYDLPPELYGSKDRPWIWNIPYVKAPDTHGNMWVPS

Row | Compound | IC50 [1] [µM] | Tdp1 inhibition (in words) [1] | also measured
1 | O=C1/C(=C/c2ccc3[nH]ccc3c2)NC(=S)N1c1ccccc1 [Compound 34, (Z)-5-((1H-Indol-5-yl)methylene)-3-phenyl-2-thioxoimidazolidin-4-one] | 111 to 333 |  | 
2 | O=C1NC(=S)/C(=C/c2ccc(P(=O)(O)O)cc2)S1 [Compound 74, (Z)-(4-((2-Oxo-4-thioxothiazolidin-5-ylidene)methyl)phenyl)-phosphonic Acid] |  |  | fold improvement in potency over 44 ([1]; Tdp1 IC50 vs compound 44): 7.3 fold
3 | O=C1NC(=S)/C(=C/c2ccc(O)c(O)c2O)S1 [Compound 50, (Z)-4-Thioxo-5-(2,3,4-trihydroxybenzylidene)thiazolidin-2-one] |  |  | binding to Tdp1 (SPR) [2]: concentration-dependent binding; binding to N14Y oligomer (SPR) [3]: No binding
4 | N#CC(C#N)=Cc1cc(O)c(O)c(O)c1 [Compound 7] |  | completely inactive | 
5 | N#C/C(=C\c1ccc(O)c(O)c1)C(=O)O [Compound 4] |  | completely inactive | 
6 | O=C1NC(=S)N(Cc2ccccc2)/C1=C\c1ccc(F)cc1 [Compound 37, (Z)-1-Benzyl-5-(4-fluorobenzylidene)-2-thioxoimidazolidin-4-one] | 111 to 333 |  | 
7 | N#C/C(=C\c1ccc(O)c(O)c1)C(=O)NCc1ccccc1 [Compound 6] |  | completely inactive | 
8 | N#C/C(=C\c1ccc(O)c(O)c1)C(N)=O [Compound 5] |  | completely inactive | 
9 | O=C1NC(=O)/C(=C/c2ccc(O)c(O)c2)S1 [Compound 39, (Z)-5-(3,4-Dihydroxybenzylidene)thiazolidine-2,4-dione] | 111 to 333 |  | 
10 | (Z)-5-(2-Bromobenzylidene)-4-thioxothiazolidin-2-one [Compound 62] |  |  | IC50 ([1]; read-out: Tdp1 IC50, recombinant human Tdp1, gel-based assay): 30 ± 12 µM
